This is an account of results in ChEMBL document CHEMBL1132607, “Synthesis, pharmacological characterization, and molecular modeling of heterobicyclic amino acids related to (+)-2-aminobicyclo[3.1.0] hexane-2,6-dicarboxylic acid (LY354740): identification of two new potent, selective, and systemically active agonists for group II metabotropic glutamate receptors” (J Med Chem, 1999).

Assay [1] is described as follows: Ability to displace [3H]LY-341,495 binding to Group II Metabotropic glutamate receptor from rat forebrain. The gist of the method:
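Rat forebrain homogenates; displacement of the group II-selective radioligand [3H]LY341495. Where an IC50 below 100 µM could be determined, runs were in triplicate. Values are given as mean IC50 ± standard error.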

Assay [2] has as its target T1, Metabotropic glutamate receptor 3 (Homo sapiens, UniProt Q14832). In words: Ability to displace [3H]LY-341,495 from recombinant human Metabotropic glutamate receptor 3 expressed in RGT cells. In kind it is cell-based.
The target of assay [3] is T2, Metabotropic glutamate receptor 2 (Homo sapiens, UniProt Q14416). In words: Ability to displace [3H]LY-341,495 from recombinant human Metabotropic glutamate receptor 2 subtypes expressed in RGT cells. In kind it is cell-based.
T2 sequence (Q14416 whole entry): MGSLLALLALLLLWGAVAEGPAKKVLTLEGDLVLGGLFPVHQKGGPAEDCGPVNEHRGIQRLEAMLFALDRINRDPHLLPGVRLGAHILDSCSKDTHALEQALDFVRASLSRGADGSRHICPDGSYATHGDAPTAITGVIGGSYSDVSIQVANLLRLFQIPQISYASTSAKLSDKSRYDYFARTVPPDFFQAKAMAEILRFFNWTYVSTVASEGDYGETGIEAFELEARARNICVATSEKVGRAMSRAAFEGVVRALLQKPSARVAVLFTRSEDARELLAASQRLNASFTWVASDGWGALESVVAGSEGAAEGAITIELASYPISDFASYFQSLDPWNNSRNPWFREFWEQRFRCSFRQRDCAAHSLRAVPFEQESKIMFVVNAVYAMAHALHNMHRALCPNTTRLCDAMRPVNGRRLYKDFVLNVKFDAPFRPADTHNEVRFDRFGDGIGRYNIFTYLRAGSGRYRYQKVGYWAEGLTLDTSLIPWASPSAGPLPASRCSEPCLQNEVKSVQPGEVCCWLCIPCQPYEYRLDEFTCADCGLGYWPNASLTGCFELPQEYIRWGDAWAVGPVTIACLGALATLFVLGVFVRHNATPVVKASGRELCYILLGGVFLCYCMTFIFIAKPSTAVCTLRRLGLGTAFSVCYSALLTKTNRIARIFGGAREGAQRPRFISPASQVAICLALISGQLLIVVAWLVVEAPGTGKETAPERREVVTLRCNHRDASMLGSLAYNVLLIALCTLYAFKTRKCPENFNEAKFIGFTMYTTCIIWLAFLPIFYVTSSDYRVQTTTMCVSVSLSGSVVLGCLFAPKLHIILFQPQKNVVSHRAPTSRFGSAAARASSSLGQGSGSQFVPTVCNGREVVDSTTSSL
Assay [4] in a line: Ability to displace [3H]CGP-39653 binding to N-methyl-D-aspartate glutamate receptor from rat forebrain. The gist of the method:
(§1)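 Rat forebrain homogenates; displacement of [3H]kainic acid (kainate), [3H]AMPA (AMPA) or [3H]CGP39653 (NMDA) binding, tested up to 100 000 nM. Where an IC50 below 100 µM could be determined, runs were in triplicate. Values are given as mean IC50 ± standard error.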

The target in assay [5] is T3, Glutamate receptor ionotropic, AMPA (Rattus norvegicus, UniProt P19490+P19491+P19492+P19493). In words: Ability to displace [3H]AMPA binding to Ionotropic glutamate receptor AMPA from rat forebrain. In outline:
as §1

Assay [6] concerns the target Glutamate receptor ionotropic, kainate. The experiment in a line: Ability to displace [3H]-KA binding to Ionotropic glutamate receptor kainate from rat forebrain. In outline:
as §1

The target in assay [7] is T2, Metabotropic glutamate receptor 2. In words: Inhibition of forskolin stimulated cAMP production in RGT cells expressing recombinant human Metabotropic glutamate receptor 2. In kind it is functional, cell-based.
Assay [8] addresses Metabotropic glutamate receptor 4 (Homo sapiens, UniProt Q14833). In words: Inhibition of forskolin stimulated cAMP production in RGT cells expressing recombinant human mGluR4a. In kind it is functional, cell-based. The gist of the method:
(§2)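 AV12-664 (RGT) cells co-expressing the GLAST glutamate transporter and one recombinant human mGlu receptor (mGlu1a, mGlu4a, mGlu5a, mGlu6, mGlu7a or mGlu8). Second-messenger response measured; agonist and antagonist modes tested, typically up to 10 000–100 000 nM. EC50 and Emax reported.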
A general note: cAMP levels reflect the balance of adenylyl cyclase and phosphodiesterase activity.

The target of assay [9] is Metabotropic glutamate receptor 8 (Homo sapiens, UniProt O00222). In words: Inhibition of forskolin stimulated cAMP production in RGT cells expressing recombinant human mGluR8. In kind it is functional, cell-based. The gist of the method:
as §2

Assay [10] addresses T1, Metabotropic glutamate receptor 3. The experiment in a line: Inhibition of forskolin stimulated cAMP production in RGT cells expressing recombinant human Metabotropic glutamate receptor 3. In kind it is functional, cell-based.
Assay [11] deals with Metabotropic glutamate receptor 5 (Homo sapiens, UniProt P41594). In words: […] in RGT cells expressing recombinant human mGluR5a. In kind it is functional, cell-based. In outline:
as §2

Assay [12] deals with Metabotropic glutamate receptor 6 (Homo sapiens, UniProt O15303). In words: Inhibition of forskolin stimulated cAMP production in RGT cells expressing recombinant human mGluR6. In kind it is functional, cell-based. In outline: as §2
For assay [13], the target named is Metabotropic glutamate receptor 1 (Homo sapiens, UniProt Q13255). The experiment in a line: […] in RGT cells expressing recombinant human mGluR1a. In kind it is functional, cell-based. The gist of the method:
as §2

Assay [14] addresses Metabotropic glutamate receptor 7 (Homo sapiens, UniProt Q14831). In words: Inhibition of forskolin stimulated cAMP production in RGT cells expressing recombinant human mGluR7. In kind it is functional, cell-based. The gist of the method: as §2
The target in assay [15] is T3, Glutamate receptor ionotropic, AMPA. In words: Binding affinity against Ionotropic glutamate receptor AMPA using [3H]AMPA as radioligand. In kind it is protein-complex assay. In outline: as §1
Assay [16] has as its system Mus musculus. The experiment in a line: Effect on limbic seizures induced by ACPD in NIH Swiss mice at 30 mg/kg dose 1 hr after systemic administration. In kind it is functional, Limbic system. In outline: (§3)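 Male NIH Swiss mice received test agent ip 1, 2 or 4 h before unilateral intracerebral injection of (1S,3R)-ACPD (400 nmol). Controls received H2O ip before ic H2O or ACPD. Mice were watched after ACPD for limbic seizures (clonic forelimb contractions, rearing to a praying stance, loss of balance, falling). Scored as number seizing/number treated (n=10); ED50 calculated.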

Assay [17] deals with Mus musculus. The experiment in a line: Effect on limbic seizures induced by ACPD in NIH Swiss mice 4 hr after systemic administration. In kind it is functional. Particulars: Limbic system. In outline:
as §3

The test system of assay [18] is Mus musculus. The experiment in a line: Effect on limbic seizures induced by ACPD in NIH Swiss mice 2 hr after systemic administration. In kind it is functional. Conditions: Limbic system. The gist of the method: as §3
Assay [19] deals with Mus musculus. In words: Effect on limbic seizures induced by ACPD in NIH Swiss mice 1 hr after systemic administration. In kind it is functional. Conditions: Limbic system. The gist of the method:
as §3

Assay [20] concerns Mus musculus. In words: Effect on limbic seizures induced by ACPD in NIH Swiss mice at 100 mg/kg dose 1 hr after systemic administration. In kind it is functional, Limbic system. In outline:
as §3

Sequence of Metabotropic glutamate receptor 7 (Q14831 whole entry): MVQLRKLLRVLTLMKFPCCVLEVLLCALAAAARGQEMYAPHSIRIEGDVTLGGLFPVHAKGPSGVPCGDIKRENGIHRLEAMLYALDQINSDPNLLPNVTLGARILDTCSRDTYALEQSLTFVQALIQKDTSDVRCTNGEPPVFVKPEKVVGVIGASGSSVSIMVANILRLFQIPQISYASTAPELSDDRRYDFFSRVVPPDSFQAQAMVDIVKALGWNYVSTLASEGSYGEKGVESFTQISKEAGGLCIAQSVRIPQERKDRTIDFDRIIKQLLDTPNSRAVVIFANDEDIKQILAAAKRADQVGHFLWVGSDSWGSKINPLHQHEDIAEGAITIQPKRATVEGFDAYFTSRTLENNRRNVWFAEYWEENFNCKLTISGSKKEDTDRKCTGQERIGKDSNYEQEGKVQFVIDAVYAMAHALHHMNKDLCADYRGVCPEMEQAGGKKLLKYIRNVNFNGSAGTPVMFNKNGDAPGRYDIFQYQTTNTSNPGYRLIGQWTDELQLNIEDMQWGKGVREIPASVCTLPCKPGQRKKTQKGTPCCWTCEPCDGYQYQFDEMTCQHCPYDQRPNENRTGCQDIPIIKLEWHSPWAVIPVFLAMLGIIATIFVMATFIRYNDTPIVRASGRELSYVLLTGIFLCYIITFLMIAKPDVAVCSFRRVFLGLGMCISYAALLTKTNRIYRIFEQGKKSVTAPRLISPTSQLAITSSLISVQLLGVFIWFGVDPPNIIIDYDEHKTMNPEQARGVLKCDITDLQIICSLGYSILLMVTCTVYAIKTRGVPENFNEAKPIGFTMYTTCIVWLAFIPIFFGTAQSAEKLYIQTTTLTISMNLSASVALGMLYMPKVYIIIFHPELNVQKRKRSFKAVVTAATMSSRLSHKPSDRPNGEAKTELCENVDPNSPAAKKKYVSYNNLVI
Sequence of Metabotropic glutamate receptor 8 (O00222 whole entry): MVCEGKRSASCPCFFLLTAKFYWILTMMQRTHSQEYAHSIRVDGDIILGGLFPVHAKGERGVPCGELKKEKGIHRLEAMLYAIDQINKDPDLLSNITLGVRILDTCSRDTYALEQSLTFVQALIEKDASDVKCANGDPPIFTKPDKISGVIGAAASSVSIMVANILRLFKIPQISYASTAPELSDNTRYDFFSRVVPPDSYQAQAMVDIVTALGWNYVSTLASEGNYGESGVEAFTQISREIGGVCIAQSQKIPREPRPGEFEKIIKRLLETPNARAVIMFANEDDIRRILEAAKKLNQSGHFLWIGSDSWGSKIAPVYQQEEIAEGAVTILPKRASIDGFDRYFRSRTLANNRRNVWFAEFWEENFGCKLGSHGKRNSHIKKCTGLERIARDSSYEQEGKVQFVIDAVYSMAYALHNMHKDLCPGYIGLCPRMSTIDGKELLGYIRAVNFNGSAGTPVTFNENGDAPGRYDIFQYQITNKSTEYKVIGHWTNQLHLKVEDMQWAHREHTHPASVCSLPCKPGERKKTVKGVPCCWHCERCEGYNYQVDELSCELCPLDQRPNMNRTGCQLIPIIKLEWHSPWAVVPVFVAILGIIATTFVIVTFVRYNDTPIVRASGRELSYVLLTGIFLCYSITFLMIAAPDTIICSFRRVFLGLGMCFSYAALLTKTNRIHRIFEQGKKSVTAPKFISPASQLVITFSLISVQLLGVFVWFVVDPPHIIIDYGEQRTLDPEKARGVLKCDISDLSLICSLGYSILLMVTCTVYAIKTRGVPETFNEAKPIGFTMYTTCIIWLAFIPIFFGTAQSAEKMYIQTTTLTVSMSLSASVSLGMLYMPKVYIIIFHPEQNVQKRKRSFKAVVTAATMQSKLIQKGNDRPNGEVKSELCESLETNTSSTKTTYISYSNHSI
T1 sequence (Q14832 whole entry): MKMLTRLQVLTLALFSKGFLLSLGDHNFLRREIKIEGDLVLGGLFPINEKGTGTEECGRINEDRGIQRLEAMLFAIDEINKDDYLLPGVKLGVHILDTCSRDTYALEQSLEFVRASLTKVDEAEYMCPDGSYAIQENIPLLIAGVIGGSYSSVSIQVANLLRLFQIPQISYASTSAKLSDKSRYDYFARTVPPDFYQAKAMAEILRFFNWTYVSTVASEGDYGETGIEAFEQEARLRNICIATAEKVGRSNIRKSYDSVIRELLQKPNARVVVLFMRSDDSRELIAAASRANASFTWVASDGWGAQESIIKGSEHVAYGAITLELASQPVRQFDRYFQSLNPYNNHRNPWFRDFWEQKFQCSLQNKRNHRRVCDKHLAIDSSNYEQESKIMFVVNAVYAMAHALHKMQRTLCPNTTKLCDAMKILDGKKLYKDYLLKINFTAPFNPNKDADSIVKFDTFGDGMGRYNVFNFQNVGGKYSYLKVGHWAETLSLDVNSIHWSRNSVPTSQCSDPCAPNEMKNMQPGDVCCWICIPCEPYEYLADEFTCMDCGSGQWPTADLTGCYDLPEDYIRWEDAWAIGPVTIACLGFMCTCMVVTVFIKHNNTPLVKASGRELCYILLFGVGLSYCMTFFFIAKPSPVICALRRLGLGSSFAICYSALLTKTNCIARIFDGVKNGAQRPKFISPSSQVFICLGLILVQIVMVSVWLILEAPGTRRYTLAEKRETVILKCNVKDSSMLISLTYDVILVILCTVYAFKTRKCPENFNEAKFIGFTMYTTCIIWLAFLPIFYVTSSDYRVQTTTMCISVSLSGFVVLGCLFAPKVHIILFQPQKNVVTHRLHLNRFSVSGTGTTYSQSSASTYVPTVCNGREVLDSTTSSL
Sequence of Metabotropic glutamate receptor 4 (Q14833 whole entry): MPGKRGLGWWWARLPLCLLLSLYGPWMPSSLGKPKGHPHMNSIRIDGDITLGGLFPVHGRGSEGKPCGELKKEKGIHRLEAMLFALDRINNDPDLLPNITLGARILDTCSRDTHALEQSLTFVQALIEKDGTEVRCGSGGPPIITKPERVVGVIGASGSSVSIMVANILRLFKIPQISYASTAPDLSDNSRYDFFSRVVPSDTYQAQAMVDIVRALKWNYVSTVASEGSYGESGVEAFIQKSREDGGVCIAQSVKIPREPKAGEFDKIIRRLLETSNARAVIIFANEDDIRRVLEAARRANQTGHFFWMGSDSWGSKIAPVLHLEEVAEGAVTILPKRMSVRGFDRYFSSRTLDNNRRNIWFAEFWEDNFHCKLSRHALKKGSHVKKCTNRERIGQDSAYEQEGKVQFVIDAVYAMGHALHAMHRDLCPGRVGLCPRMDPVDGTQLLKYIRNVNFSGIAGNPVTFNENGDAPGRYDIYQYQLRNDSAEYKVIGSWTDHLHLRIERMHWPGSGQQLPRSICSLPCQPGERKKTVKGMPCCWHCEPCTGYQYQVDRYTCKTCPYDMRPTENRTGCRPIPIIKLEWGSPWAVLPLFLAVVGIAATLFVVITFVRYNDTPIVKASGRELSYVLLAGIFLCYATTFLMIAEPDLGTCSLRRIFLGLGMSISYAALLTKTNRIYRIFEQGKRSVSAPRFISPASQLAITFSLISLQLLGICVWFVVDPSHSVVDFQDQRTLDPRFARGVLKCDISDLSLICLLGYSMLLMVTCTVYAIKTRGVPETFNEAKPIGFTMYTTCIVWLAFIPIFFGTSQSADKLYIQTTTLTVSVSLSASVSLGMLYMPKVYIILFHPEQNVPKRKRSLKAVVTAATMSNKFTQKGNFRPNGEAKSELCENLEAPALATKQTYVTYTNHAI

In [1], `N[C@@]1(C(=O)O)CS[C@H]2[C@H](C(=O)O)[C@H]21` (stereo in doubt; (+)-10) [LY-389795] displayed an IC50 of 792 nM. Moreover, the Ki turned out to be 170 nM in assay [2] and 819 nM in assay [3].
For `N[C@@]1(C(=O)O)CS[C@H]2[C@H](C(=O)O)[C@H]21` (racemic) [LY-389795], the IC50 in [1] was 26.1 nM; in assay [4], more than 100000 nM; in assay [5], more than 100000 nM; in assay [6], more than 100000 nM. In addition, the inhibition constant Ki was determined as 9.4 nM in [2] and 67.2 nM in assay [3].
Compound `N[C@@]1(C(=O)O)CO[C@H]2[C@H](C(=O)O)[C@H]21` (stereo in doubt; (+)-9) [LY-379268] showed an IC50 in assay [1] of 5040 nM. In addition, the Ki in assay [2] amounted to 1040 nM; in assay [3], 2000 nM.
Regarding `N[C@@]1(C(=O)O)CC[C@H]2[C@H](C(=O)O)[C@H]21` [EGLUMETAD], the IC50 in [1] is 254 nM; in assay [4], more than 100000 nM; in [6], more than 100000 nM; in assay [15], more than 100000 nM. Further, the EC50 in [7] is 11.1 nM; in assay [8], more than 100000 nM; in [9], 11500 nM; in [10], 38 nM; in assay [11], more than 100000 nM; in assay [12], 2990 nM. In addition, the EC50 in assay [13] and in assay [14] was more than 100000 nM throughout. For the same compound, the Ki in assay [2] was 93.3 nM; in [3], 74.9 nM.
In assay [1], `N[C@@]1(C(=O)O)CO[C@H]2[C@H](C(=O)O)[C@H]21` (racemic) [LY-379268] gave an IC50 of 29 nM. Besides, the Ki in [2] came to 14.3 nM; in assay [3], 36.5 nM.
`N[C@@]1(C(=O)O)CS[C@H]2[C@H](C(=O)O)[C@H]21` (stereo in doubt; (-)-10) [LY-389795] displayed an IC50 in assay [1] of 8.4 nM. Besides, the EC50 in assay [7] was 3.91 nM; in assay [8] it was more than 100000 nM; in assay [9] it was 7340 nM; in [10], 7.63 nM; in assay [11], more than 100000 nM; in assay [12], 2430 nM. Also, the EC50 in assay [13] and in assay [14] was more than 100000 nM throughout. The “No. of mice effected/No. of treated” value in the assay on Mus musculus [16] and in the assay with Mus musculus [20] was 10 in each case. Also, the ED50 in the assay with Mus musculus [17] is 14 mg/kg; in the assay on Mus musculus [18], 15 mg/kg; in the assay with Mus musculus [19] it was 14 mg/kg. Moreover, the Ki stood at 4.7 nM in [2] and 40.6 nM in assay [3].
Regarding `N[C@@]1(C(=O)O)CO[C@H]2[C@H](C(=O)O)[C@H]21` (stereo in doubt; (-)-9) [LY-379268], the IC50 was 15 nM in assay [1], more than 100000 nM in assay [4], more than 100000 nM in assay [5] and more than 100000 nM in [6]. Further, the EC50 in assay [7] is 2.69 nM; in assay [8], 21100 nM; in assay [9] it was 1690 nM; in [10] it was 4.58 nM; in [11] it was more than 100000 nM; in assay [12], 401 nM. The EC50 in assay [13] and in [14] was more than 100000 nM throughout. For the same compound, the “No. of mice effected/No. of treated” value with Mus musculus [16] and in the assay with Mus musculus [20] was 10 in each case. In addition, the ED50 in the assay with Mus musculus [17] stood at 26 mg/kg; with Mus musculus [18] it was 6 mg/kg; in the assay on Mus musculus [19] it was 19 mg/kg. The inhibition constant (Ki) in assay [2] amounted to 5.8 nM; in assay [3], 14.1 nM.

Usually IC50 stands for the concentration that inhibits the measured activity by half. Low values mean greater potency, high ones weaker potency. The term Ki denotes a measure of affinity in units of concentration, obtained from inhibition or displacement. A word on the EC50: it is the midpoint of the concentration-response curve. As a reminder, the ED50 is the dose that gives a 50% effect, or the effect in half of the subjects. Read a low ED50 as an effect at a small dose.
